The values that follow come from ChEMBL document CHEMBL4765247, “Novel mouse GABA uptake inhibitors with enhanced inhibitory activity toward mGAT3/4 and their effect on pain threshold in mice” (Eur J Med Chem, 2020).

The source made the active and inactive calls.

Data set [1] concerns BGT1 (Mus musculus, Slc6a12). Kind of data set: Inhibition of mouse GAT2 expressed in HEK293 cell line assessed as residual [3H]GABA uptake at 100 uM measured after 35 mins by liquid scintillation method.
A short description of data set [2]: Lipophilicity, logP of the compound by UPLC-MS method. The data set is classed as physicochemical. As to conditions: octanol/water; read-out: logP. In a few lines: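 LogP measured by UPLC on a BEH C18 column (2.1 × 100 mm, 1.7 µm, with C18 pre-column) coupled to an ESI tandem quadrupole MS. The method was calibrated with reference compounds of established logP values.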

Data set [3] addresses Sodium- and chloride-dependent GABA transporter 1 (Mus musculus) (UniProt P31648). Kind of data set: Inhibition of mouse GAT1 expressed in HEK293 cell line assessed as inhibition of [3H]GABA uptake at 100 uM measured after 35 mins by liquid scintillation method; values are per cent of control.
For data set [4] the target is unchanged. Kind of data set: Displacement of [3H]NO711 from mouse GAT1 expressed in HEK293 cells at 100 uM measured after 40 mins of incubation by LC-ESI-MS-MS method. The data set is classed as cell-based. As to conditions: in the assay text read “NO711” for “[3H]NO711”. In a few lines: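 Competitive MS Binding Assay for mGAT1 using NO-711 as a nonlabeled marker, quantified by LC–ESI–MS–MS. Compounds were screened at 100 µM. […] Otherwise, the percentage of remaining binding at 100 µM is given.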
(In general: Loss of bound radioactivity is the signal in a displacement assay; it reports binding, not function.)

The target in the next data set is T1, GABA transporter 4 (Mus musculus, UniProt P31650).
T1 sequence (P31650 whole entry): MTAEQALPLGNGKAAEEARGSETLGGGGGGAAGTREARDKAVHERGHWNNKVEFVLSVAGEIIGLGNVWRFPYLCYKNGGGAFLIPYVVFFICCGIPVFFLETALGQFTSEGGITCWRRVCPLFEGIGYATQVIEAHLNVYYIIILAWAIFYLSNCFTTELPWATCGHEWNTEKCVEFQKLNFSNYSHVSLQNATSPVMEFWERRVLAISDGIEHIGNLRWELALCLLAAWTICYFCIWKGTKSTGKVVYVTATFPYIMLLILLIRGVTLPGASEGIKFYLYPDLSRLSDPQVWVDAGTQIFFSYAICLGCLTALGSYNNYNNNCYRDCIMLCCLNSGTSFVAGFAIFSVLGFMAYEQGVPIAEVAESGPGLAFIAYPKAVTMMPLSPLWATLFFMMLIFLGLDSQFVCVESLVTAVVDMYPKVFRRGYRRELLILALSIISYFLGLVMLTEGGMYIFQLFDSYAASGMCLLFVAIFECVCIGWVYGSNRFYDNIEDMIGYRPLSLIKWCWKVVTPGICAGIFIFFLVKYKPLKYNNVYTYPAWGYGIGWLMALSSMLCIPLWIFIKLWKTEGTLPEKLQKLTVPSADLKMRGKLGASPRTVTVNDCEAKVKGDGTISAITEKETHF
Kind of data set: Inhibition of mouse GAT4 expressed in HEK293 cell line assessed as inhibition of [3H]GABA uptake measured after 35 mins by liquid scintillation method. The data set is classed as cell-based. Summed up: (§1)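 Otherwise, the remaining uptake at 100 µM is reported as a percentage. Values without SEM come from a single triplicate experiment.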

In data set [5] the target is GABA transporter 3 (Mus musculus, Slc6a13). Kind of data set: Inhibition of mouse GAT3 expressed in HEK293 cell line assessed as inhibition of [3H]GABA uptake measured after 35 mins by liquid scintillation method.
Data set [6] has as its target Betaine/GABA transporter BGT1 (Mus musculus, Slc6a12). Nature of the data set: Inhibition of mouse GAT2 expressed in HEK293 cell line assessed as inhibition of [3H]GABA uptake measured after 35 mins by liquid scintillation method.
The subject of data set [7] is Mus musculus. Kind of data set: Antihyperalgesic activity in STZ-induced diabetic neuropathy pain Albino Swiss mouse model assessed as reduced heat nociceptive threshold at 10 mg/kg, ip administered after 3 weeks of STZ stimulation and measured after 1 hr by hot plate method. The data set is classed as functional, organism-based. In a few lines:
(§2)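 Heat hyperalgesia in STZ-diabetic neuropathic mice (3 weeks after i.p. STZ) was measured on a hot plate 1 h after i.p. dosing. The readout was latency to pain reaction, comparing pre-drug and post-drug values (n=9-10). Results are mean ± SEM, analysed by one-way ANOVA with Tukey's post hoc test against normoglycemic controls.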
For orientation: In hot-plate and tail-flick tests a longer latency is read as antinociception.

The subject of data set [8] is Mus musculus. Nature of the data set: Antiallodynic activity in oxaliplatin-induced […] neuropathy pain Albino Swiss mouse model assessed as reduced late-phase tactile allodynia at 30 mg/kg, ip administered after 7 days of oxaliplatin stimulation by van Frey test. The class given is functional, organism-based. In a few lines:
(§3)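 Oxaliplatin-induced peripheral neuropathy in mice was tested in the acute and late phases. Compounds were given i.p. and tactile allodynia was read 1 h later by von Frey as the mean force to elicit paw withdrawal (n=7-10). Results are mean ± SEM, analysed by one-way ANOVA with Tukey's test against pre-drug force and non-neuropathic controls.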

Data set [9] addresses Sodium- and chloride-dependent GABA transporter 1 (Mus musculus, UniProt P31648). Nature of the data set: Inhibition of mouse GAT1 expressed in HEK293 cell line assessed as inhibition of [3H]GABA uptake measured after 35 mins by liquid scintillation method. The class given is cell-based. Summed up: as §1
Data set [10] has as its system Mus musculus. Kind of data set: Antiallodynic activity in STZ-induced diabetic neuropathy pain Albino Swiss mouse model assessed as reduced tactile allodynia at 10 mg/kg, ip administered after 3 weeks of STZ stimulation and measured after 1 hr by von Frey test. The class given is functional, organism-based. Summed up:
(§4)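 STZ given i.p. to induce type I diabetes in mice. About 3 weeks (21 days) later, test doses of 5, 10 and 30 mg/kg were given i.p. Von Frey tactile allodynia was read 1 h after dosing as the mean force needed to elicit paw withdrawal (n=10). Results are mean ± SEM, analysed by one-way ANOVA with Tukey's test against pre-drug force and normoglycemic controls.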

The subject of data set [11] is Mus musculus. Nature of the data set: Antihyperalgesic activity in oxaliplatin-induced […] acute neuropathy pain Albino Swiss mouse model assessed as reduction in cold allodynia at 30 mg/kg, ip administered after 3 hrs of oxaliplatin stimulation by cold plate method. The class given is functional, organism-based. In a few lines:
(§5)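 For cold allodynia, oxaliplatin-treated mice were placed on a cold plate in the acute and late phases of neuropathy after i.p. dosing. The readout was mean latency to pain reaction (n=7-10). Results are mean ± SEM, analysed by one-way ANOVA with Tukey's post hoc test against non-neuropathic controls.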

The test system of data set [12] is Mus musculus. Nature of the data set: Antihyperalgesic activity in oxaliplatin-induced […] late neuropathy pain Albino Swiss mouse model assessed as reduction in cold allodynia at 30 mg/kg, ip administered after 7 days of oxaliplatin stimulation by cold plate method. The class given is functional, organism-based. Summed up:
as §5

Data set [13] concerns Mus musculus. Kind of data set: Antiallodynic activity in STZ-induced diabetic neuropathy pain Albino Swiss mouse model assessed as reduced tactile allodynia at 30 mg/kg, ip administered after 3 weeks of STZ stimulation and measured after 1 hr by von Frey test. The data set is classed as functional, organism-based. In a few lines: as §4
Data set [14] relates to Mus musculus. Nature of the data set: Antihyperalgesic activity in STZ-induced diabetic neuropathy pain Albino Swiss mouse model assessed as reduced heat nociceptive threshold at 30 mg/kg, ip administered after 3 weeks of STZ stimulation and measured after 1 hr by hot plate method. The data set is classed as functional, organism-based. Summed up: as §2
Data set [15] has as its system Mus musculus. Nature of the data set: Antiallodynic activity in oxaliplatin-induced […] neuropathy pain Albino Swiss mouse model assessed as reduced acute-phase tactile allodynia at 30 mg/kg, ip administered after 3 hrs of oxaliplatin stimulation and measured after 1 hr by von Frey test. The data set is classed as functional, organism-based. In a few lines:
as §3

For data set [16], the system named is Mus musculus. Kind of data set: Antiallodynic activity in STZ-induced diabetic neuropathy pain Albino Swiss mouse model assessed as reduced tactile allodynia at 5 mg/kg, ip administered after 3 weeks of STZ stimulation and measured after 1 hr by von Frey test. The class given is functional, organism-based. In a few lines: as §4
Data set [17] relates to Mus musculus. Kind of data set: Antiallodynic activity in oxaliplatin-induced peripheral neuropathy pain Albino Swiss mouse model assessed as reduced late-phase tactile allodynia at 30 mg/kg, ip administered after […] of oxaliplatin stimulation and measured after 1 hr by van Frey test.
Data set [18] relates to Mus musculus. Nature of the data set: Antiallodynic activity in oxaliplatin-induced peripheral neuropathy pain Albino Swiss mouse model assessed as reduced acute-phase tactile allodynia at 10 mg/kg, ip administered after 3 hrs of oxaliplatin stimulation and measured after 1 hr by von Frey test.
The subject of data set [19] is Mus musculus. Kind of data set: Antihyperalgesic activity in oxaliplatin-induced […] acute neuropathy pain Albino Swiss mouse model assessed as reduction in cold allodynia at 10 mg/kg, ip administered after 3 hrs of oxaliplatin stimulation by cold plate method. The data set is classed as functional, organism-based. In a few lines: as §5
Data set [20] deals with Mus musculus. Kind of data set: Antihyperalgesic activity in oxaliplatin-induced […] late neuropathy pain Albino Swiss mouse model assessed as reduction in cold allodynia at 10 mg/kg, ip administered after 7 days of oxaliplatin stimulation by cold plate method. The class given is functional, organism-based. In a few lines: as §5

Regarding `Cc1ccsc1C(=CCCN(C)C(CCO)C(=O)N1CCOCC1)c1sccc1C` (stereo unspecified), the residual activity in data set [1] was 76%; in [3] it was 57%; in data set [4] it was 84%. Further, the logP in data set [2] came to 4.75. For the same compound, the IC50 at GABA transporter 4 was 33.1 µM.

On to `COc1ccc(C(OCCN2CCC[C@H](C(=O)O)C2)(c2ccc(OC)cc2)c2ccc(OC)cc2C)cc1`, for which the values for the pIC50 in data set [5] and in data set [6] were 4.85 and 4.12, respectively.

For the compound `Cc1ccsc1C(=CCCN(C)C(CO)C(=O)NCc1ccc(Cl)cc1)c1sccc1C` (stereo unspecified), the outcome in the data set on Mus musculus [7], in the data set on Mus musculus [10], in the data set on Mus musculus [11], with Mus musculus [12], in the data set on Mus musculus [14] and in the data set with Mus musculus [16] was inactive. Also, the result in the data set with Mus musculus [8], in the data set with Mus musculus [13] and in the data set on Mus musculus [15] was Active. Also, the values for the IC50 (in data set [9]; on GABA transporter 4) were 20.4 µM and 9.55 µM, respectively. In addition, the logP in [2] turned out to be 6.47. In addition, in data set [4], the residual activity is 66%.

In the case of `Cc1ccsc1C(=CCCN(C)C(CO)C(=O)NCc1ccccc1Cl)c1sccc1C` (stereo unspecified), the residual activity in data set [1] is 65%; in data set [3], 61%; in data set [4], 96%. Moreover, the IC50 at GABA transporter 4 was 77.6 µM.

On to `Cc1ccsc1C(=CCCN(C)C(CCO)C(=O)NCc1ccccc1Cl)c1sccc1C` (stereo unspecified), for which the outcome with Mus musculus [7], with Mus musculus [11], in the data set with Mus musculus [12], in the data set with Mus musculus [14], in the data set with Mus musculus [19] and in the data set on Mus musculus [16] was inactive. The result with Mus musculus [20] was inactive. Moreover, the result in the data set on Mus musculus [8], in the data set on Mus musculus [10], in the data set on Mus musculus [13], in the data set on Mus musculus [17], in the data set on Mus musculus [18] and in the data set on Mus musculus [15] was Active. Further, the results for the IC50 (in [9]; at GABA transporter 4) were 13.8 µM and 5.75 µM, respectively. Further, the logP in data set [2] is 6.23. The same compound returned a residual activity in data set [4] of 77%.

The term residual activity denotes the share of the control activity or signal that is left under treatment. Broadly, the logP is a log measure of how a compound divides between an organic and an aqueous phase. The term IC50 denotes the concentration at which inhibition is half-maximal. Usually pIC50 stands for the negative decadic logarithm of the IC50, by convention in mol/L.
